# Source: PubChem BioAssay
# procasp3 activ: procaspase-3 (human) activation | P42574 | recombinant procaspase-3 D3A, Ac-DEVD-pNA absorbance 405 nm | activation, % at 8.5 µM | hit rate 0.11% among 330,000 | AID 463141;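 active = activation above the mean of all tested compounds plus 3 SD, cut at about 21% in these data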;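 note: 0% = DMSO alone and 100% = DMSO wells spiked with extra 5 µM PC-3 D3A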
#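 Evaluation: percent activation relative to control range; Material: Procaspase-3 D3A mutant, all three cleavage aspartates alanine; Compound: single dose, 8.5 µM nominal compound, 0.8% DMSO; Replication: one well per compound; Signal: absorbance at 405 nm, 0 and 120 min; Schedule: 1 h preincubation plus 2 h reaction at 25 °C.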
# PP1 inh: counter-screen for PP5 inhibitors: inhibitors of human PP1-alpha; hit rate 0.9% among 320,000; purified PP1alpha, OMFP fluorescence; P62136; inhibition, % at 6.7 µM;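 active = inhibition above the mean inhibition of all tested compounds plus 3 SD, computed separately for each screening campaign, cut at about 15% in these data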
# proCasp7 act: activates human procaspase-7, counter-screen for procaspase-3 activators | P55210 | recombinant procaspase-7, Ac-DEVD-pNA absorbance 405 nm; D23A/D198A/D206A triple mutant, cannot self-cleave; scale: DMSO 0, 5 µM enzyme 100 | activation, % at 8.5 µM | hit rate 0.093% among 330,000 | AID 463210;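 active = percent activation above the screen-wide mean plus 3 SD, cut at about 25% in these data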
#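 Assay system – Uncleavable procaspase-7 mutant enzyme · Quantity – 2 µM procaspase-7 mutant as dispensed · Times – 1 h preincubation, 2 h reaction · Dosing – single nominal 8.5 µM compound dose, 0.8% DMSO final · Buffer or medium – Zinc-free 50 mM HEPES buffer, pH 7.4, with NaCl and Triton X-100 · Detection – Epi-absorbance of released pNA at 405 nm, two timepoints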
# PP5 primary: PP5 (human) phosphatase inhibition. P53041. inhibition, % at 6.7 µM. hit rate 0.18% among 320,000. purified PP5c, OMFP substrate fluorescence. AID 1987;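 active = inhibition above the campaign's mean inhibition across all tested compounds plus 3 SD, cut at about 9.5% in these data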;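 note: 0% = DMSO only and 100% = 100 µM cantharidin control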
# Target sequence (P53041 whole entry, looked up): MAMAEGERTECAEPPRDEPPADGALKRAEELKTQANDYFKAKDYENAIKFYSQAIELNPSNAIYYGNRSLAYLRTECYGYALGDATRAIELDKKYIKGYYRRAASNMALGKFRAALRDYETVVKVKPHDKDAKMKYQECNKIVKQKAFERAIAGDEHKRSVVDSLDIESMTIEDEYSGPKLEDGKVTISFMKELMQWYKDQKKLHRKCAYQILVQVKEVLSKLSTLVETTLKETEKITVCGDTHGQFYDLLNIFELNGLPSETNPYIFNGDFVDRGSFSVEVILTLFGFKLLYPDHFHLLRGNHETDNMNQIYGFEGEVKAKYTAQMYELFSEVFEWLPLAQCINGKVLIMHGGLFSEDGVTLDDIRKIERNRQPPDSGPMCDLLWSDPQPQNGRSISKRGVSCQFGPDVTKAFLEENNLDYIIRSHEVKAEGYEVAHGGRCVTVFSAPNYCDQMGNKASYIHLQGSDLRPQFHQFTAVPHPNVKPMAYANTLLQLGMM
# PP1 inh confirm: confirmation of human PP1 phosphatase inhibitors; shares compounds with PP1 inh; purified PP1alpha, OMFP substrate fluorescence; inhibition, % at 6.7 µM; hit rate 52% among 1,900; AID 2358;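 active = mean PP1 inhibition above a set limit taken from the earlier primary screen, cut at about 15% in these data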
# PP5 inh counter: counter-screen for PP1 inhibitors: human PP5 phosphatase inhibition; shares compounds with PP1 inh; inhibition, % at 6.7 µM; purified PP5c, OMFP fluorescence; hit rate 4% among 1,900;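 active = mean PP5 inhibition over triplicate wells above about 9.5% taken from the earlier PP1 screen, limit read from the data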
# An asterisk follows results filed as active; · = no result given. In the library only some 1.2% were active in any assay of this set; here they are far more common.
SMILES,procasp3 activ,PP1 inh,proCasp7 act,PP5 primary,PP1 inh confirm,PP5 inh counter
COc1ccc(OC)c(Cc2nnc(CCC(=O)N3CCN(C4CCCC4)CC3)o2)c1,-5.0,-1.5,15.7,-4.8,·,·
CCc1cccc(NC(=O)C2CCCN(S(=O)(=O)c3cccnc3)C2)c1 (stereo unspecified),3.2,2.7,3.7,1.7,·,·
COc1ccc(/C=C2\CCc3ccccc3C2=O)cc1O,-1.1,0.1,-7.2,4.4,·,·
COc1ccc(Cl)cc1NC(=S)N1CC(C)OC(C)C1 (stereo unspecified),-2.4,2.1,2.0,3.3,·,·
C=CCNC(=O)c1ccc(Cn2c(=S)[nH]c3cc4c(cc3c2=O)OCO4)cc1,5.1,25.1*,15.7,5.2,-0.7,-0.4
CCC1CCc2sc(C(=O)NC3CCN(Cc4ccccc4)CC3)cc2C1 (stereo unspecified),-2.9,-3.0,7.9,3.6,·,·
O=C(CSc1nnc(-c2ccncc2)o1)Oc1ccccc1,5.2,1.9,16.9,1.1,·,·
CSCCC(NC(=O)COc1ccccc1)C(=O)OCC(=O)c1ccccc1 (stereo unspecified),8.1,60.5*,1.6,-0.3,-2.4,-3.4
CC[C@@H](C)[C@H](CNC)NC[C@@H](Cc1cccc2ccccc12)NCCc1cccc(C(F)(F)F)c1,0.3,24.6*,-10.0,4.9,-10.7,4.3
Cc1cc(C)nc(N2N=C(c3ccccc3)CC2=O)n1,1.8,-2.1,5.7,-1.7,·,·
COC(=O)c1cc(OC)c(OC)cc1NC(=S)N1CCN(c2ccccn2)CC1,-3.4,1.7,-6.0,-1.9,·,·
Cc1ccc(-c2nn(CCC(=O)NN3CCOCC3)c(=O)c3ccccc23)cc1,1.4,-4.7,5.0,1.2,·,·
COc1ccc2cc(CCOC3CCCCO3)ncc2c1 (stereo unspecified),-1.6,-3.6,-3.8,2.2,·,·
O=c1c(Cl)c(N/N=C/c2ccc(Cl)cc2)cnn1-c1ccccc1,7.0,29.1*,3.4,0.3,20.9*,-1.2
Cc1ccc(/C=N/NC(=O)C2COc3ccccc3O2)s1 (stereo unspecified),-7.5,1.6,6.4,3.0,·,·
CCN(CC)S(=O)(=O)c1ccc(C(=O)NC2=NCCS2)cc1,-1.4,-3.1,11.7,0.1,·,·
CC(C)C[C@H](NC(=O)c1[nH]cnc1C(=O)N[C@@H](C)c1ccccc1)C(=O)OCc1ccccc1,3.0,18.3*,-0.7,12.4*,14.8,5.0
Cc1ccc2cc(C3C(C#N)=C(N)Oc4c3ccc3cccnc43)c(=O)[nH]c2c1 (stereo unspecified),-7.6,12.6,-6.4,2.7,·,·
COc1ccccc1NC(=O)c1sc(Cl)nc1C,-4.9,-5.2,-2.3,-0.3,·,·
O=C(NCCC1CCCCN1S(=O)(=O)c1ccc(F)cc1)C(=O)NCc1ccncc1 (stereo unspecified),-0.2,-8.8,0.0,0.0,·,·
CCCCC(=O)NC(c1ccc(C(C)C)cc1)c1ccc2cccnc2c1O (stereo unspecified),6.9,22.9*,-10.0,-2.2,20.9*,-6.8
O=C(NC(=S)Nc1cccc(O)c1)C1CCCCC1,-9.9,·,-12.5,·,·,·
Cn1nnnc1SCc1ccc(C(=O)Nc2nccs2)cc1,-6.1,-1.7,3.6,2.1,·,·
CCCCCCC[C@H](N)[C@H](O)C(=O)N(C)[C@@H](CCS(C)=O)C(=O)N[C@@H](Cc1ccc(O)cc1)C(=O)N[C@@H](Cc1ccc(O)cc1)C(=O)O (stereo partly specified),-1.9,95.2*,8.1,88.3*,95.1*,86.4*
O=P(O)(O)CP(=O)(O)O,8.9,25.3*,3.0,5.0,37.9*,5.0
SMILES,procasp3 activ,PP1 inh,proCasp7 act,PP5 primary,PP1 inh confirm,PP5 inh counter
Cc1cccc2cc(-c3nc4c(C)cccn4c3NCc3ccco3)c(=O)[nH]c12,-21.6,-0.6,-28.2,1.2,·,·
COc1ccc(S(=O)(=O)c2c(N)n(Cc3ccco3)c3nc4ccccc4nc23)cc1,-1.0,19.3*,-12.1,-2.1,9.5,0.3
COc1ccccc1C(=O)NCCC(=O)N1CCN(C(C)=O)CC1,-4.8,-3.2,7.3,-1.7,·,·
CCC(C)c1ccc(S(=O)(=O)N2CCN3CCCC3C2)cc1 (stereo unspecified),-2.3,1.9,0.0,-0.6,·,·
O=C(Cc1ccc(Cl)cc1)Nc1ccc(-c2cc3ccccc3oc2=O)c(Cl)c1,-2.4,23.4*,-2.9,2.4,24.4*,2.7
CC(=O)N(Cc1ccccc1)c1c(N)nc(N)[nH]c1=O,2.3,-0.3,-7.2,0.9,·,·
CC(=O)Nc1ccc2nc(-c3ccccn3)[nH]c2c1,-2.7,3.8,-5.7,1.6,·,·
CCCCCc1c2c(cc(O)c1C(=O)O)OC(=O)c1c(cc(OC)cc1C(=O)CCCC)O2,5.1,24.8*,-0.4,5.3,27.6*,1.6
Cc1ccc(Oc2nc(CN3CCOCC3)nc3sc4c(c23)CCC(C)C4)cc1 (stereo unspecified),-1.2,-5.1,1.4,-6.9,·,·
COc1ccc(CNC(=O)c2cc(-c3cccs3)on2)cc1,4.7,4.7,-5.8,1.0,·,·
Cc1ccc(-n2nc(-c3ccco3)cc2C(=O)O)cc1,-0.6,19.8*,8.4,-2.3,16.9*,-9.7
O=C(CSc1nnc(COc2ccccc2)n1-c1ccccc1)c1ccccc1,2.8,1.1,-2.0,1.4,·,·
COC(=O)c1cn(CC(=O)Nc2ccccc2C)c2ccccc12,-0.9,-0.9,0.4,-1.5,·,·
O=C(Nc1ccc(N2CCOCC2)c(S(=O)(=O)Nc2ccccc2Cl)c1)c1ccc(F)cc1,6.2,·,-1.7,·,·,·
COc1cc(F)ccc1S(=O)(=O)N1CCN(c2ccccc2)CC1,-2.0,-71.3,-0.4,0.1,-1.6,-4.2
CCOc1ccc(-c2cc(C(=O)NCCCn3ccnc3)c3ccccc3n2)cc1,0.6,3.1,-0.8,-0.8,·,·
O=C(O)C1C2CCC(O2)C1C(=O)Nc1ccc(O)cc1 (stereo unspecified),1.6,26.7*,1.5,43.3*,5.4,18.3*
COc1cc(NC(=O)C2C3CCC(O3)C2C(=O)O)cc(OC)c1 (stereo unspecified),4.9,76.1*,-10.6,80.4*,20.6*,29.6*
CCOc1ccccc1NC(=O)CSc1nc2nc(-c3cccs3)cc(C(F)(F)F)c2c(=O)[nH]1,-26.1,21.1*,1.2,1.7,14.7,1.7
Cn1c(=O)c(C(=O)NNC(=O)c2ccccc2F)c(O)c2ccccc21,-4.2,18.4*,5.7,-0.6,6.0,-3.8
COc1ccc2oc(C(=O)OCC(=O)Nc3cc(S(=O)(=O)N4CCOCC4)ccc3C)c(C)c2c1,1.1,-1.1,0.8,0.4,·,·
O=C(COc1ccc(/C=N/NC(=O)c2ccc(O)cc2)cc1)Nc1cccc([N+](=O)[O-])c1,3.3,26.7*,0.6,0.1,25.8*,-2.4
O=c1c2ccccc2nc2n1CCC2,-23.8,52.2*,-21.1,8.2,48.5*,0.6
COc1ccc(NC(=O)c2ccc(CNc3c(NC4CCCCC4)c(=O)c3=O)cc2)c(OC)c1,14.0,21.1*,-7.8,0.9,19.4*,-0.8
C=CCn1c(SCc2ccc(C(=O)Nc3nccs3)cc2)nnc1-c1ccc(C)c(Cl)c1,-1.6,17.6*,1.9,3.7,8.3,0.1
